In ChEMBL document CHEMBL4680121, “Development of (4-methoxyphenyl)-1H-tetrazol-5-amine regioisomers as a new class of selective antitubercular agents” (Eur J Med Chem, 2020):

Assays:
Type in all cases: functional
[1] = system: Mycobacterium tuberculosis; experiment: Antitubercular activity against PAS/INH/EMB/RMP-resistant Mycobacterium tuberculosis Spec.210 assessed as fractional inhibitory concentration index in presence of 1/2 x MIC streptomycin incubated for 14 days by MABA method; conditions: time 14 day
Summary of the method: (§1)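 Interaction analysis in Middlebrook 7H9 with 10% OADC. Combination MICs came from mixing the derivative (1 to 1/32 MIC) with the reference drug at 1/2 MIC, and the reverse, after 14 days at 37 °C with McFarland 1 inoculum. FICI was calculated from the combination MIC values and the MICs alone.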

[2] = system: Mycobacterium tuberculosis; experiment: Potency index, Ratio of ethambutol MIC to test compound MIC for antitubercular activity against PAS/INH/EMB/RMP-resistant Mycobacterium tuberculosis Spec.210 assessed as inhibition of microbial growth incubated for 1 week by MABA method; conditions: time 1 weeks
[3] = system: Mycobacterium tuberculosis; experiment: Antitubercular activity against PAS/INH/EMB/RMP-resistant Mycobacterium tuberculosis Spec.210 assessed as reduction in bacterial growth incubated for 14 days in presence of 1/2 x MIC isoniazid by MABA method; conditions: Mycobacterium tuberculosis, 210, 336 h; time 14 day
Summary of the method: (§2)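 Checkerboard-style combination in Middlebrook 7H9 broth with 10% OADC. The test derivative was varied from 1 to 1/32 of its MIC, and the reference drug was fixed at 1/2 its own MIC. Single-agent MICs were determined first by MABA. Samples of 4 ml received inoculum at 1 McFarland and were incubated 14 days at 37 °C. The endpoint was the lowest derivative concentration that inhibited growth.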

[4] = system: Mycobacterium tuberculosis; experiment: Antitubercular activity against INH-resistant Mycobacterium tuberculosis Spec.800 assessed as isoniazid MIC incubated for 14 days in presence of isoniazid by MABA method; conditions: Mycobacterium tuberculosis, 800, 336 h; time 14 day
Summary of the method: (§3)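 In Middlebrook 7H9 with 10% OADC, the reference drug (INH, RMP, SM or EMB) at 1 to 1/32 of its MIC alone was mixed with the test derivative fixed at 1/2 its MIC. 4 ml samples were inoculated with McFarland 1 suspension and incubated 14 days at 37 °C. MIC is the lowest drug concentration in combination that inhibited growth.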

[5] = system: Mycobacterium tuberculosis; experiment: Potentiation of streptomycin-induced antimycobacterial activity against INH-resistant Mycobacterium tuberculosis Spec.800 harboring InhA promoter mutation assessed as fold decrease in streptomycin MIC at 1/2X MIC incubated for 14 days in presence of streptomycin by MABA method; conditions: time 14 day
Summary of the method: (§4)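 Combination assay in Middlebrook 7H9 broth with 10% OADC. The reference drug (INH, RMP, SM or EMB) was varied from 1 to 1/32 of its MIC, and the test derivative was fixed at 1/2 its own MIC. Single-agent MICs were determined first by MABA. Inoculum was 1 McFarland, with 14 days of incubation at 37 °C. The endpoint was the lowest reference-drug concentration that inhibited growth.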

[6] = system: Mycobacterium tuberculosis; experiment: Potency index, Ratio of rifampicin MIC to test compound MIC for antitubercular activity against PAS/INH/EMB/RMP-resistant Mycobacterium tuberculosis Spec.210 assessed as inhibition of microbial growth incubated for 1 week by MABA method; conditions: time 1 weeks
[7] = system: Mycobacterium tuberculosis; experiment: Antitubercular activity against INH-resistant Mycobacterium tuberculosis Spec.800 harboring InhA promoter mutation assessed as fractional inhibitory concentration index in presence of 1/2 x MIC streptomycin incubated for 14 days by MABA method; conditions: time 14 day; summary of the method: as §1
[8] = system: Mycobacterium tuberculosis; experiment: Antitubercular activity against INH-resistant Mycobacterium tuberculosis Spec.800 assessed as reduction in bacterial growth incubated for 14 days in presence of 1/2 x MIC isoniazid by MABA method; conditions: Mycobacterium tuberculosis, 800, 336 h; time 14 day
Summary of the method: (§5)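 Checkerboard-type combination in Middlebrook 7H9 with 10% OADC. The test derivative at 1 to 1/32 of its MIC alone was mixed with the reference drug fixed at 1/2 its MIC. 4 ml samples were inoculated with McFarland 1 suspension and incubated 14 days at 37 °C. MIC is the lowest derivative concentration in combination that inhibited growth in liquid medium.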

[9] = system: Mycobacterium tuberculosis; experiment: Antitubercular activity against INH-resistant Mycobacterium tuberculosis Spec.800 assessed as reduction in bacterial growth incubated for 14 days in presence of 1/2 x MIC ethambutol by MABA method; conditions: Mycobacterium tuberculosis, 800, 336 h; time 14 day; summary of the method: as §5
[10] = system: Mycobacterium tuberculosis; experiment: Antitubercular activity against PAS/INH/EMB/RMP-resistant Mycobacterium tuberculosis Spec.210 assessed as fractional inhibitory concentration index in presence of 1/2 x MIC isoniazid incubated for 14 days by MABA method; conditions: time 14 day; summary of the method: as §1
[11] = system: Mycobacterium tuberculosis; experiment: Antitubercular activity against PAS/INH/EMB/RMP-resistant Mycobacterium tuberculosis Spec.210 assessed as reduction in bacterial growth incubated for 14 days in presence of 1/2 x MIC ethambutol by MABA method; conditions: Mycobacterium tuberculosis, 210, 336 h; time 14 day; summary of the method: as §2
[12] = system: Mycobacterium tuberculosis; experiment: Potency index, Ratio of streptomycin MIC to test compound MIC for antitubercular activity against PAS/INH/EMB/RMP-resistant Mycobacterium tuberculosis Spec.210 assessed as inhibition of microbial growth incubated for 1 week by MABA method; conditions: time 1 weeks
[13] = system: Mycobacterium tuberculosis; experiment: Antitubercular activity against INH-resistant Mycobacterium tuberculosis Spec.800 harboring InhA promoter mutation assessed as fractional inhibitory concentration index in presence of 1/2 x MIC ethambutol incubated for 14 days by MABA method; conditions: time 14 day; summary of the method: as §1
[14] = system: Mycobacterium tuberculosis; experiment: Antitubercular activity against INH-resistant Mycobacterium tuberculosis Spec.800 assessed as reduction in bacterial growth incubated for 14 days in presence of 1/2 x MIC rifampicin by MABA method; conditions: Mycobacterium tuberculosis, 800, 336 h; time 14 day; summary of the method: as §5
[15] = system: Mycobacterium tuberculosis; experiment: Antitubercular activity against PAS/INH/EMB/RMP-resistant Mycobacterium tuberculosis Spec.210 assessed as reduction in bacterial growth incubated for 14 days in presence of 1/2 x MIC streptomycin by MABA method; conditions: Mycobacterium tuberculosis, 210, 336 h; time 14 day; summary of the method: as §2
[16] = system: Mycobacterium tuberculosis; experiment: Antitubercular activity against PAS/INH/EMB/RMP-resistant Mycobacterium tuberculosis Spec.210 assessed as fractional inhibitory concentration index in presence of 1/2 x MIC ethambutol incubated for 14 days by MABA method; conditions: time 14 day; summary of the method: as §1
[17] = system: Mycobacterium tuberculosis; experiment: Antitubercular activity against PAS/INH/EMB/RMP-resistant Mycobacterium tuberculosis Spec.210 assessed as isoniazid MIC incubated for 14 days in presence of isoniazid by MABA method; conditions: Mycobacterium tuberculosis, 210, 336 h; time 14 day; summary of the method: as §3
[18] = system: Mycobacterium tuberculosis; experiment: Potency index, Ratio of isoniazid MIC to test compound MIC for antitubercular activity against PAS/INH/EMB/RMP-resistant Mycobacterium tuberculosis Spec.210 assessed as inhibition of microbial growth incubated for 1 week by MABA method; conditions: time 1 weeks
[19] = system: Mycobacterium tuberculosis; experiment: Antitubercular activity against PAS/INH/EMB/RMP-resistant Mycobacterium tuberculosis Spec.210 assessed as fractional inhibitory concentration index in presence of 1/2 x MIC rifampicin incubated for 14 days by MABA method; conditions: time 14 day; summary of the method: as §1
[20] = system: Mycobacterium tuberculosis; experiment: Antitubercular activity against INH-resistant Mycobacterium tuberculosis Spec.800 assessed as rifampicin MIC incubated for 14 days in presence of rifampicin by MABA method; conditions: Mycobacterium tuberculosis, 800, 336 h; time 14 day; summary of the method: as §3
[21] = system: Mycobacterium tuberculosis; experiment: Antitubercular activity against PAS/INH/EMB/RMP-resistant Mycobacterium tuberculosis Spec.210 assessed as ethambutol MIC incubated for 14 days in presence of ethambutol by MABA method; conditions: Mycobacterium tuberculosis, 210, 336 h; time 14 day; summary of the method: as §3
[22] = system: Mycobacterium tuberculosis; experiment: Antitubercular activity against PAS/INH/EMB/RMP-resistant Mycobacterium tuberculosis Spec.210 assessed as streptomycin MIC incubated for 14 days in presence of streptomycin by MABA method; conditions: Mycobacterium tuberculosis, 210, 336 h; time 14 day; summary of the method: as §4

COc1ccc(-n2nnnc2Nc2cccc(Br)c2)cc1
fractional inhibitory concentration index (FICI) [1]: 1.25
Ratio [2]: 16
MIC [3]: 0.25 mg/L
MIC [4]: 1 mg/L
fold change (FC) [5]: <=4
Ratio [6]: 16
fractional inhibitory concentration index (FICI) [7]: 0.56
MIC [8]: 16 mg/L
MIC [9]: 32 mg/L
fractional inhibitory concentration index (FICI) [10]: 1.125
MIC [11]: 2 mg/L
Ratio [12]: 8
fractional inhibitory concentration index (FICI) [13]: 0.75
MIC [14]: 64 mg/L
MIC [15]: 0.5 mg/L
fractional inhibitory concentration index (FICI) [16]: 1.5
MIC [17]: 16 mg/L
Ratio [18]: 8
fractional inhibitory concentration index (FICI) [19]: 0.5
MIC [20]: 0.25 mg/L
MIC [21]: 16 mg/L
MIC [22]: 16 mg/L

COc1ccc(-n2nnnc2Nc2ccc(Br)cc2)cc1
fractional inhibitory concentration index (FICI) [1]: 1
Ratio [2]: 16
MIC [3]: 0.25 mg/L
MIC [4]: 0.5 mg/L
fold change (FC) [5]: 4
Ratio [6]: 16
fractional inhibitory concentration index (FICI) [7]: 0.375
MIC [8]: 32 mg/L
MIC [9]: 32 mg/L
fractional inhibitory concentration index (FICI) [10]: 0.625
MIC [11]: 2 mg/L
Ratio [12]: 8
fractional inhibitory concentration index (FICI) [13]: 0.75
MIC [14]: 128 mg/L
MIC [15]: 1 mg/L
fractional inhibitory concentration index (FICI) [16]: 1.5
MIC [17]: 8 mg/L
Ratio [18]: 8
fractional inhibitory concentration index (FICI) [19]: 0.75
MIC [20]: 0.125 mg/L
MIC [21]: 16 mg/L
MIC [22]: 8 mg/L
